This is a sample that favours compounds with a hit; in the whole collection about 2.1% have one here.
MRP-1 activ = activates MRP-1; 0.61% of 140,000 active; viability increase, % at 10 µM; AID 799; H69AR cells + doxorubicin, viability rescue, CellTiter-Glo;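 active means viability gain under doxorubicin at or above a set limit, the compound median plus 3 SD, cut at about 4.7% in these data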;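 further: MRP-1 overexpressing cells given doxorubicin 25 µM after compound pretreatment; 18-22 h compound pretreatment then 72 h with doxorubicin before readout; 0% = doxorubicin-only wells and 100% = vehicle-treated cells without doxorubicin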
BB579 growth dn = chemicals that inhibit yeast BB579 growth in restrictive medium (lifespan-shortening candidates) | 0.51% of 140,000 active | S. cerevisiae BB579 growth, OD615, 48 h | AID 804 | inhibition, % at 10 µM;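 active means inhibition above a set limit, 3 SD over the mean compound inhibition, cut at about 44% in these data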
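Test system: DeaD yeast strain BB579 / Buffer or medium: restrictive glucose-based CSMM-D medium / Doses: single 10 µM dose / Schedule: 4 h cell preincubation, 48 h compound exposure, 30 °C humidified / Technique: culture absorbance at 615 nm / Controls: amphotericin B positive control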
Phagocyt inh = blocks phagocytosis by macrophages | J774A.1 macrophage IgG-bead phagocytosis, imaging | inhibition, % at 5 µM | 0.07% of 110,000 active;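 active means inhibition above the mean of the plate negative controls plus 5 SD, cut at about 13% in these data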;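 further: phagocytic index as fraction of beads internalized from green versus red external bead signal; plate controls were DMSO negative control for no effect and cytochalasin-D positive control for full effect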
MRP reversal = MRP-mediated drug resistance reversal; H69AR cells + 2 uM doxorubicin, CellTiter-Glo, 72 h; differential viability (reversal), % at 10 µM; 0.04% of 85,000 active; AID 602;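 active means viability drop by adding the cancer drug above about 55%, with treated viability meeting a 40% cutoff, limit read from the data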;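 further: viability without doxorubicin minus viability with 2 µM doxorubicin for each compound; larger differential means the compound sensitizes cells more to doxorubicin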
SDO1 yeast rescue = sdo1-depleted yeast growth rescue. S. cerevisiae sdo1-depleted JHY4D growth rescue, OD600 30 h; stronger effect = higher value; pdr5 snq2 efflux-pump mutant strain. 0.21% of 140,000 active. z-score at 10 µM;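 active means z-score above 3 at both the 24 hr and the 30 hr optical density reads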;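 further: z-score against mean and SD of all compound wells on the same plate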
Yeast life ext = extends the lifespan of yeast; inhibition of the nicotinamide effect, % at 10 µM; 0.68% of 130,000 active; AID 775; S. cerevisiae growth with nicotinamide, OD615; deaD strain in restrictive glucose medium;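 active means inhibition above a set limit, placed 3 SD over the median of all compounds, cut at about 26% in these data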;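 further: 0% = nicotinamide-treated wells and 100% = cells grown without nicotinamide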
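System: DeaD-strain S. cerevisiae / Buffer or medium: CSMM-D, restrictive glucose (dextrose) synthetic minimal medium / Probe or stimulus: nicotinamide, 1.5 mM, co-present with compound / Compound: one concentration, 10 µM, DMSO 0.25% / Incubation: 48 h compound exposure at 30 °C, humidified / Technique: optical density (absorbance) at 615 nm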
* hit, by the source's call; x = not tested or not shown.

SMILES | MRP-1 activ | BB579 growth dn | Phagocyt inh | MRP reversal | SDO1 yeast rescue | Yeast life ext
Cc1[nH]n(-c2ccccc2)c(=O)c1N=Nc1nccs1 | -2.0 | -38.6 | -1.5 | x | 0.21 | 33.6*
Cc1ccc(NCc2ccccc2OCc2ccccc2F)cc1 | 0.1 | -32.5 | 0.2 | x | 0.19 | -11.4
CCn1c(=O)c(C(=O)Nc2nc3ccccc3[nH]2)c(O)c2ccccc21 | -3.2 | 67.3* | -1.8 | x | -1.76 | 7.0
Cc1cccc2c3nc4ccccc4nc3n(CCCN3C(=O)c4ccccc4C3=O)c12 | 5.2* | 18.5 | -10.0 | x | -0.87 | -3.3
CCOc1ccccc1N1CCN(C(=O)CCCN2C(=O)c3cccc4cccc(c34)C2=O)CC1 | -2.3 | -15.9 | -12.2 | x | -0.52 | 2.2
CCN1/C(=C(\O)c2ccccc2)C(=O)c2ccccc2S1(=O)=O | -1.5 | 100.0* | 8.6 | -23.4 | -1.1 | -24.7
CN1CCN(c2nc(-c3ccccn3)nc3ccccc23)CC1 | -3.4 | -12.1 | x | 67.7* | 0.72 | 1.9
Cn1c(C(=O)NCc2cccnc2)cc2sc(Cl)cc21 | -0.8 | 0.0 | -0.5 | x | -0.06 | -13.2
O=C(O)CSCC(=O)Nc1ccc(C(=O)O)cc1 | -2.2 | -16.3 | -0.8 | 4.5 | -0.68 | 5.1
Cc1ccc(S(=O)(=O)N2CCN(c3nc(C)c4c(c3C#N)CC(C)(C)OC4)CC2)cc1 | 6.1* | -49.5 | 0.3 | x | -0.43 | -7.6
CN1C(=O)C(O)(CC(=O)c2ccccc2O)c2cc(Br)ccc21 (configuration not stated) | -4.4 | 53.6* | -0.4 | -15.7 | 0.48 | -9.9
S=C1SCN(Cc2ccccn2)CN1Cc1ccco1 | -5.2 | 52.3* | 0.8 | x | -1.73 | 21.8
COc1ccccc1/C=C(\NC(=O)c1ccc(OC)c(OC)c1)C(=O)Nc1ccc([N+](=O)[O-])cc1 | -1.7 | -18.9 | -11.9 | x | 0.47 | 4.8
Cc1ccc2nc(-c3ccc(NC(=O)CSc4ccccc4)cc3)[nH]c2c1 | -0.9 | -22.4 | 0.2 | x | -1.28 | 75.9*
CC(C)N(N=Nc1ccc([N+](=O)[O-])cc1)C(C)C | 4.7* | -38.9 | -11.9 | x | 0.54 | -5.7
CC(C)(C)c1ccc(-c2nc(-c3ccncc3)no2)cc1 | 6.2* | 68.3* | x | 9.4 | -0.6 | x
O=C(NC1CCCCC1)Sc1ccc(Cl)cc1 | -2.0 | 52.1* | -0.8 | -19.6 | -0.96 | -19.4
CCc1cccc(CC)c1NC(=O)CSc1nc2ccc(N3C(=O)C4C(C3=O)[C@H]3C=C[C@@H]4C3)cc2s1 (some centres not stated) | 0.6 | -11.6 | -5.5 | x | -0.18 | -3.4
CN1CCN(C(=O)c2cnn3c(C(F)(F)F)cc(-c4cccs4)nc23)CC1 | -1.8 | -41.1 | -2.8 | x | 0.36 | 0.6
COc1cc(OC)cc(C(=O)NCCCN2CCN(CCCNC(=O)c3cc(OC)cc(OC)c3)CC2)c1 | -2.5 | -22.8 | -4.4 | x | -0.15 | 40.8*
Cc1ccc(Nc2cc(C)nn2-c2nc(C)cc(=O)[nH]2)cc1 | -7.2 | 99.7* | x | 1.1 | -2.3 | -27.0
CCCCCCCCC[n+]1cccc2c3ccccc3ccc21 | -6.1 | 30.7 | -1.7 | x | -2.35 | -19.7
Cc1c(/C=N/NC(=O)c2ccc3c(c2)OCO3)cnn1C | -2.4 | -18.9 | 1.5 | x | 0.82 | 2.9
O=C(NCc1ccco1)c1c(O)c2cccc3c2n(c1=O)CCC3 | -2.6 | -45.6 | -0.9 | -22.7 | -0.69 | 46.7*
Oc1c(C=C2N=c3ccccc3=N2)sc(=S)n1C1CCCC1 | -4.2 | -4.8 | -8.3 | x | -1.34 | 1.2
SMILES | MRP-1 activ | BB579 growth dn | Phagocyt inh | MRP reversal | SDO1 yeast rescue | Yeast life ext
O=C1CSC(=S)N1c1cccnc1 | 0.8 | 44.4* | 0.7 | 5.1 | 0.53 | -2.5
O=C(CCCCCn1c(=O)[nH]c2ccsc2c1=O)NCc1cccs1 | -0.9 | -0.8 | 1.0 | 0.9 | 1.49 | -8.7
CNC(=O)CSc1nnc(COc2ccc(Cl)cc2)n1CCOC | 9.8* | -14.9 | -2.5 | -0.3 | -0.29 | -3.2
O=C1c2ccccc2C(=O)C12OC(c1ccccc1)C1(C(=O)c3ccccc3C1=O)C2c1ccc([N+](=O)[O-])cc1 (configuration not stated) | -3.8 | -40.4 | x | -0.3 | -0.41 | x
CC(CCc1ccccc1)NC(=O)c1nnc(Cc2ccc(Cl)cc2)o1 (configuration not stated) | 9.9* | 12.5 | -0.4 | -10.3 | -0.81 | -9.2
Cn1c(N)c(C(=O)COC(=O)c2cc(-c3ccccc3)nc3ccccc23)c(=O)n(Cc2ccccc2)c1=O | 2.5 | -34.4 | x | x | 0.26 | 30.5*
O=C(COc1ccc(S(=O)(=O)NCc2ccccc2)cc1)NCC1CCCO1 (configuration not stated) | -1.2 | 17.4 | 23.6* | -4.8 | 0.5 | -22.9
CCC(CC)C(=O)Nc1c(C)n(C)n(-c2ccccc2)c1=O | 2.5 | -4.9 | -0.1 | 4.8 | 0.77 | 57.1*
Cc1cc(C)cc(NS(=O)(=O)c2ccc3[nH]cc(C(=O)NCc4ccco4)c(=O)c3c2)c1 | -1.0 | -0.5 | -0.5 | -6.0 | -0.88 | -7.9
CC1CCN(C(=O)CCc2ccc(S(=O)(=O)NC(C)(C)C)cc2)CC1 | -2.3 | -0.3 | -0.6 | 7.4 | 0.93 | -4.6
CN(CC(=O)O)S(=O)(=O)c1cc(Cl)ccc1Cl | 0.1 | -11.2 | 0.1 | 7.3 | 0.37 | -11.3
O=C(Cc1cccs1)NCc1cn2ccccc2n1 | -0.2 | 8.6 | 0.0 | -2.0 | 1.41 | 0.2
COc1ccc(Br)c(C(=O)Nn2c(C)nc3ccccc3c2=O)c1 | -1.7 | -32.3 | 0.5 | 8.1 | -0.9 | -1.2
Cc1cccnc1NC(=O)c1cc2c(=O)oc3ccccc3c2s1 | 0.7 | -27.5 | -7.0 | x | 1.35 | -1.2
N#CCSc1nc2ccccc2c2nc3ccccc3n12 | -5.1 | 61.0* | x | x | -0.85 | -4.7
CC1(CCc2ccccc2)NC(=S)N(c2ccc(Cl)cc2)N1 (configuration not stated) | 0.0 | 97.5* | -1.8 | x | -2.02 | -8.8
Cc1cccc(-n2cc[nH]c2=S)c1C | -2.5 | -10.4 | -12.8 | x | 1.45 | 0.6
COc1ccc(/C=C/C(=O)NCc2cn(C)nc2C)cc1COc1ccc(Cl)cc1Br | 2.8 | -73.8 | 0.9 | x | -1.49 | -14.2
CCOc1cc(C2NC(=O)NC(O)(C(F)(F)F)C2C(=O)c2ccc(Cl)cc2)ccc1O (configuration not stated) | -0.2 | -8.3 | -0.1 | 2.8 | 1.42 | -6.0
c1ccc(OCCSc2nc3ccccc3[nH]2)cc1 | 5.3* | -25.6 | x | 26.7 | -0.09 | x
O=C(Nc1ccc2c(c1)OCO2)NC1(C(F)(F)F)Oc2ccccc2O1 | -2.5 | -52.2 | 2.5 | -11.1 | -1.05 | -8.9
COc1cc(NC(=S)N2CCN(C(c3ccccc3)c3ccccc3)CC2)cc(OC)c1 | -6.3 | -9.7 | 0.0 | x | -0.89 | -3.3
COc1ccccc1CN(Cc1nc2ccccc2c(=O)[nH]1)C(=O)Nc1cccc(C)c1 | -0.7 | 5.7 | 1.4 | 10.3 | -1.2 | 66.0*

Compound activity (PubChem BioAssay)
